Data from ChEMBL document CHEMBL4020827, “Targeting Multiple Effector Pathways in Pancreatic Ductal Adenocarcinoma with a G-Quadruplex-Binding Small Molecule” (J Med Chem, 2018).

Experiments:
MIA PaCa-2 [1] = experiment: Effect on SMO gene expression in human MIAPaCa2 cells at 400 nM after 6 hrs by RNA sequence analysis relative to control; type: functional
Summary of the method: (§1)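 RNA-seq: cells seeded overnight in 60 mm plates (PANC-1 0.35 x 10^6, MIA PaCa-2 1.5 x 10^6 cells/well), then exposed to 400 nM compound for 6 or 24 h against untreated controls. Cell lines mycoplasma-free by RNA-capture ELISA and STR-profiled. Differentially expressed genes called at FDR < 0.1.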

MIA PaCa-2 [2] = experiment: Effect on PFKL gene expression in human MIAPaCa2 cells at 400 nM after 6 hrs by RNA sequence analysis relative to control; type: functional
MIA PaCa-2 [3] = experiment: Effect on IQSEC1 gene expression in human MIAPaCa2 cells at 400 nM after 6 hrs by RNA sequence analysis relative to control; type: functional
Summary of the method: (§2)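 PANC-1 (0.35 x 10^6) or MIA PaCa-2 (1.5 x 10^6) cells seeded overnight in 60 mm plates, then exposed to 400 nM compound for 6 or 24 h; untreated cells as controls. Cells were mycoplasma-free and STR-certified. Differential expression by RNA-seq, called at FDR < 0.1.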

Mus musculus [4] = experiment: Hepatotoxicity in CD-1 nude mouse xenografted with human MIAPaCa2 cells at 15 mg/kg, iv administered twice weekly for 4 weeks by hematoxylin and eosin staining based assay; type: toxicity, organism-based; settings: in vivo, 672 h
PANC-1 [5] = experiment: Effect on TEAD3 gene expression in human PANC1 cells at 400 nM after 6 hrs by RNA sequence analysis relative to control; type: functional; summary of the method: as §1
MIA PaCa-2 [6] = experiment: Effect on TEAD2 gene expression in human MIAPaCa2 cells at 400 nM after 6 hrs by RNA sequence analysis relative to control; type: functional; summary of the method: as §1
MIA PaCa-2 [7] = experiment: Effect on PFKFB4 gene expression in human MIAPaCa2 cells at 400 nM after 24 hrs by RNA sequence analysis relative to control; type: functional
PANC-1 [8] = experiment: Effect on PARD6A gene expression in human PANC1 cells at 400 nM after 24 hrs by RNA sequence analysis relative to control; type: functional
MCF7 = experiment: Growth inhibition of human MCF7 cells after 96 hrs by SRB assay; type: functional, cell-based; settings: MCF7, 96 h
MIA PaCa-2 [9] = experiment: Effect on RPTOR gene expression in human MIAPaCa2 cells at 400 nM after 24 hrs by RNA sequence analysis relative to control; type: functional; summary of the method: as §1
PANC-1 [10] = experiment: Effect on AKT1S1 gene expression in human PANC1 cells at 400 nM after 6 hrs by RNA sequence analysis relative to control; type: functional; summary of the method: as §2
MIA PaCa-2 [11] = experiment: Effect on TEAD3 gene expression in human MIAPaCa2 cells at 400 nM after 6 hrs by RNA sequence analysis relative to control; type: functional; summary of the method: as §1
PANC-1 [12] = experiment: Effect on MAPK12 gene expression in human PANC1 cells at 400 nM after 6 hrs by RNA sequence analysis relative to control; type: functional
PANC-1 [13] = experiment: Effect on ROBO3 gene expression in human PANC1 cells at 400 nM after 24 hrs by RNA sequence analysis relative to control; type: functional; summary of the method: as §1
MIA PaCa-2 [14] = experiment: Effect on ARF6 gene expression in human MIAPaCa2 cells at 400 nM after 24 hrs by RNA sequence analysis relative to control; type: functional; summary of the method: as §2
MIA PaCa-2 [15] = experiment: Effect on TEAD2 gene expression in human MIAPaCa2 cells at 400 nM after 24 hrs by RNA sequence analysis relative to control; type: functional; summary of the method: as §1
MIA PaCa-2 [16] = experiment: Effect on CBFA2T3 gene expression in human MIAPaCa2 cells at 400 nM after 24 hrs by RNA sequence analysis relative to control; type: functional; summary of the method: as §2
Mus musculus [17] = experiment: Nephrotoxicity in CD-1 nude mouse xenografted with human MIAPaCa2 cells at 15 mg/kg, iv administered twice weekly for 4 weeks by hematoxylin and eosin staining based assay; type: toxicity, organism-based; settings: in vivo, 672 h
Homo sapiens = species on record: Homo sapiens; experiment: Binding affinity to 5'-FAM/3'-TAMRA labeled human telomeric F21T G-quadruplex DNA assessed as change in melting temperature at 1 uM by FRET assay
Summary of the method: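 FRET melting with FAM/TAMRA dual-labelled oligonucleotides at 400 nM, annealed at 95 °C for 10 min in 60 mM potassium cacodylate pH 7.4 and slowly cooled. Ligand final 1 μM; solution contains 50 mM K+. Fluorescence read every 0.5 °C over 30–100 °C with 30 s hold, excitation 450–495 nm and emission 515–545 nm. ΔTm from curve fitting, triplicate measurements.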

PANC-1 [18] = experiment: Effect on PIK3R3 gene expression in human PANC1 cells at 400 nM after 24 hrs by RNA sequence analysis relative to control; type: functional

SMILES: O=C1c2ccc3c4c(c(NCCN5CCCC5)cc(c24)C(=O)N1CCCN1CCOCC1)C(=O)N(CCCN1CCOCC1)C3=O
- log2FC (MIA PaCa-2 [1]): -0.34
- log2FC (MIA PaCa-2 [2]): 0
- log2FC (MIA PaCa-2 [3]): -1.11
- Activity (Mus musculus [4]): Non-Toxic
- log2FC (PANC-1 [5]): -0.59
- log2FC (MIA PaCa-2 [6]): -0.65
- log2FC (MIA PaCa-2 [7]): -0.93
- log2FC (PANC-1 [8]): -1.41
- IC50 (MCF7): 159 nM
- log2FC (MIA PaCa-2 [9]): -0.68
- log2FC (PANC-1 [10]): -0.11
- log2FC (MIA PaCa-2 [11]): -1.06
- log2FC (PANC-1 [12]): -0.75
- log2FC (PANC-1 [13]): -0.85
- log2FC (MIA PaCa-2 [14]): -0.54
- log2FC (MIA PaCa-2 [15]): -0.91
- log2FC (MIA PaCa-2 [16]): -2.86
- Activity (Mus musculus [17]): Non-Toxic
- ΔTm (Homo sapiens): 11.8 °C
- log2FC (PANC-1 [18]): -0.54
